47 compounds from ChEMBL document CHEMBL1800073, “Inhibition of 1-deoxy-D-xylulose-5-phosphate reductoisomerase by lipophilic phosphonates: SAR, QSAR, and crystallographic studies” (J Med Chem, 2011) can be followed below.

Active and inactive are the calls of the source. No cut-off for these calls is given here. Bounds are passed on as bounds.

Assay [1] deals with T1, 1-deoxy-D-xylulose 5-phosphate reductoisomerase (Mycobacterium tuberculosis, UniProt P9WNS1).
T1 sequence (P9WNS1 whole entry): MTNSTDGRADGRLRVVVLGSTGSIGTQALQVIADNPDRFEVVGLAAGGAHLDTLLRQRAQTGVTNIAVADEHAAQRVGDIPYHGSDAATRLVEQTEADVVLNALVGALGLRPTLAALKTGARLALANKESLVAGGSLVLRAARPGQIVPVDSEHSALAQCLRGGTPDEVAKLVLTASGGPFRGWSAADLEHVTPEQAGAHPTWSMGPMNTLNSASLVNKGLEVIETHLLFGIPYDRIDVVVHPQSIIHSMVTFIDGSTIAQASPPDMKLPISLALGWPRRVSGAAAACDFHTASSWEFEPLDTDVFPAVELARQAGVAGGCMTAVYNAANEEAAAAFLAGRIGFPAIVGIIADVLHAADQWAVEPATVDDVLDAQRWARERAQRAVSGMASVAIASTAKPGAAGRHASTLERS
Nature of the assay: Inhibition of Mycobacterium tuberculosis recombinant DXR expressed in Escherichia coli BL21 (DE3) using DXP as substrate and MgCl2 as cofactor preincubated for 10 mins. The essentials: (§1)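 Assay used 50 nM enzyme in 50 mM HEPES pH 7.6 with 4 mM MgCl2, 50 µM NADPH and 25 µg/mL BSA, plus 100 µM DXP added after a 10 min, 30 °C preincubation. IC50 came from initial velocities, at least three experiments.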

The nature of assay [2]: Inhibition of Escherichia coli recombinant DXR using DXP as substrate and MgCl2 as cofactor preincubated for 10 mins. The essentials: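 Purified enzyme at 10 nM in 50 mM HEPES pH 7.5 with 2 mM MgCl2, 50 µM NADPH and 25 µg/mL BSA. Inhibitor was preincubated with the enzyme for 10 min at 30 °C, then 100 µM DXP was added. IC50 came from dose-response fits of initial velocities, at least three experiments.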

For the next assay, the system named is Escherichia coli. Nature of the assay: Inhibition of Escherichia coli recombinant DXR using DXP as substrate and MgCl2 as cofactor at 100 uM preincubated for 10 mins. Put shortly:
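Purified recombinant EcDXR (10 nM) with 2 mM MgCl2, 50 µM NADPH, 50 mM HEPES pH 7.5, 25 µg/mL BSA. Inhibitor pre-incubated with enzyme 10 min at 30 °C; reaction started with 100 µM DXP; NADPH consumption followed at 340 nm.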

The target of assay [3] is T2, 1-deoxy-D-xylulose 5-phosphate reductoisomerase (Mycobacterium tuberculosis) (UniProt P9WNS1).
T2 sequence (whole entry): T1 sequence (P9WNS1 whole entry)
Nature of the assay: Inhibition of Mycobacterium tuberculosis recombinant DXR expressed in Escherichia coli BL21 (DE3) using DXP as substrate and MgCl2 as cofactor at 100 uM preincubated for 10 mins. Put shortly:
as §1

The nature of assay [4]: Inhibition of DXR.

On to `O=CN(O)CCC(c1ccc(Cl)c(Cl)c1)P(=O)(O)O` (centres undefined), for which, in assay [1], the Ki – broadly, the equilibrium dissociation constant of an inhibitor or competing ligand from its target – was 1.2 µM. In assay [2], the Ki is 0.058 µM and the pKi (as a rule, the negative decadic logarithm of the Ki, by convention in mol/L) is on record as 7.24.

As for `O=P(O)(O)c1ccccc1` [PHENYLPHOSPHONIC ACID], the inhibition entry (with Escherichia coli; in assay [3]) was “inactive” each time. Besides, the pKi in assay [2] amounted to 3.52.

Turning to `O=P(O)(O)Cc1cccnc1`, in assay [3], the inhibition entry is “inactive”. Moreover, in assay [2], the inhibitory constant (Ki) came out at 5 µM and the pKi came to 5.3.

Consider `O=C(O)Cc1ccccn1`, for which the inhibition result (in the assay on Escherichia coli; in assay [3]) was “inactive” in each case. The pKi in assay [2] was 3.52.

As for `O=S(=O)(O)Cc1ccc(-c2ccccc2)cn1`, the inhibition entry (with Escherichia coli; in assay [3]) was “inactive” throughout. Further, in assay [2], the pKi was under 3.52.

For the compound `O=P(O)(O)Cc1ccncn1`, the Ki in assay [1] was found to be 12.4 µM. In assay [2], the inhibition constant (Ki) was 3.5 µM and the pKi was determined as 5.46.

For `O=P(O)(O)Cc1ccc(OCc2ccccc2)cn1`, the inhibition entry (in the assay with Escherichia coli; in assay [3]) was “inactive” in each case. Further, in assay [2], the negative logarithm of the Ki (pKi) is 3.52.

For the compound `O=C(O)Cc1cccnc1`, the inhibition entry (with Escherichia coli; in assay [3]) was “inactive” each time. Further, the pKi in assay [2] is under 3.52.

For the compound `O=P(O)(O)c1ccccn1`, the inhibition entry (in the assay on Escherichia coli; in assay [3]) was “inactive” each time. In addition, in assay [2], the pKi was found to be 3.52.

As to `CC(=O)N(O)CCC(c1ccc(Cl)c(Cl)c1)P(=O)(O)O` (racemic), the Ki was 1.5 µM in assay [1] and 0.036 µM in assay [2]. Moreover, the pKi in assay [2] was 7.44.

Take `O=C(NO)c1ccccn1`: the inhibition result (in the assay with Escherichia coli; in assay [3]) was “inactive” throughout. Further, the pKi in assay [2] is under 3.52.

Turning to `Cc1ccc(-c2ccc(CP(=O)(O)O)nc2)cc1`, the inhibition result in assay [3] was “inactive”. Besides, in assay [2], the Ki was found to be 3.9 µM and the pKi amounted to 5.41.

For `O=P(O)(O)CCc1ccccc1O`, the inhibition result (in the assay on Escherichia coli; in assay [3]) was “inactive” throughout. Besides, the pKi in assay [2] was 3.52.

For `O=c1cccc(CCP(=O)(O)O)[nH]1`, the inhibition entry (in the assay with Escherichia coli; in assay [3]) was “inactive” throughout. The pKi in assay [2] worked out at 3.52.

With `O=P(O)(O)Cc1ccc(-c2ccc3ccccc3c2)cn1`, the inhibition result in assay [3] was “inactive”. Also, in assay [2], the inhibition constant (Ki) turned out to be 13.9 µM and the pKi is on record as 4.86.

Regarding `O=P(O)(O)Cc1ccccc1` [BENZYLPHOSPHONIC ACID], the inhibition entry (in the assay with Escherichia coli; in assay [3]) was “inactive” throughout. Further, in assay [2], the pKi is 3.52.

With `O=P(O)(O)Cc1ccc2ccccc2n1`, the Ki in assay [1] stood at 6.9 µM. In assay [2], the Ki is 7.9 µM and the pKi came out at 5.1.

Consider `CC(=O)N(O)CCCP(=O)(O)O` [FR-900098], for which the Ki in assay [1] worked out at 0.13 µM; in assay [2] it was 0.019 µM. In addition, the pKi in assay [2] came to 7.72.

Consider `O=C(O)c1ccccn1` [2-PICOLINIC ACID], for which the inhibition result (with Escherichia coli; in assay [3]) was “inactive” throughout. In assay [2], the pKi came out at 3.52.

For `O=P(O)(O)Cc1cc(Br)ccn1`, the inhibitory constant (Ki) in assay [1] was 32.7 µM; in assay [2], 3.5 µM. The pKi in assay [2] was 5.46.

Turning to `O=P(O)(O)Cc1ccc(Br)cn1`, in assay [1], the Ki turned out to be 45.2 µM. Moreover, in assay [2], the Ki was found to be 6.7 µM and the pKi is recorded as 5.17.

Regarding `O=P(O)(O)Cc1cccc(O)c1O`, the inhibition result (in the assay with Escherichia coli; in assay [3]) was “inactive” throughout. Moreover, in assay [2], the negative-log Ki (pKi) was found to be 3.52.

Regarding `O=P(O)(O)Cc1cccc(-c2ccccc2)n1`, the inhibition result in assay [3] is “inactive”. In assay [2], the Ki worked out at 3.5 µM and the pKi was found to be 5.46.

Turning to `O=P(O)(O)CCc1ccccn1`, the inhibition entry in assay [3] is “inactive”. Also, in assay [2], the Ki was found to be 18.6 µM and the pKi is 4.73.

With `O=P(O)(O)CCCc1ccccn1`, in assay [3], the inhibition result is “inactive”. Besides, in assay [2], the Ki was 9.5 µM and the pKi is given as 5.02.

With `O=C(Cc1ccc(-c2ccccc2)cn1)NO`, the inhibition result (in the assay on Escherichia coli; in assay [3]) was “inactive” in each case. Moreover, the negative-log Ki (pKi) in assay [2] is under 3.52.

`O=P(O)(O)Cc1ccccn1` [PYRIDIN-2-YLMETHYLPHOSPHONIC ACID]: the inhibition constant Ki was 1.6 µM in assay [1] and 2.3 µM in assay [2]. Further, in assay [2], the pKi came to 5.64.

On to `O=P(O)(O)Cc1ccc(-c2ccc(F)cc2)cn1`, for which, in assay [1], the Ki was determined as 50.7 µM. For the same compound, in assay [2], the Ki came to 1.1 µM and the pKi was 5.96.

As to `O=P(O)(O)Cc1ccc(O)cn1`, the Ki in assay [1] came to 17.3 µM. For the same compound, in assay [2], the Ki came out at 0.7 µM and the pKi turned out to be 6.15.

As for `O=P(O)(O)CCc1ccccc1`, the inhibition result (in the assay on Escherichia coli; in assay [3]) was “inactive” each time. The pKi in assay [2] is 3.52.

Turning to `O=P(O)(O)Cc1ccncc1`, the figures for the Ki in assay [1] and in assay [2] were 6.8 µM and 3.5 µM, respectively. In assay [2], the pKi stood at 5.46.

For `O=c1ccc(CP(=O)(O)O)cn1O`, the inhibition result (in the assay with Escherichia coli; in assay [3]) was “inactive” in each case. Besides, the pKi in assay [2] is 3.52.

As for `O=C(Cc1ccccn1)NO`, the inhibition result (with Escherichia coli; in assay [3]) was “inactive” throughout. Further, the pKi in assay [2] is on record as 3.52.

On to `COc1cccc(-c2ccc(CP(=O)(O)O)nc2)c1`, for which the inhibition entry in assay [3] is “inactive”. For the same compound, in assay [2], the Ki stood at 3.6 µM and the pKi was found to be 5.46.

As for `O=P(O)(O)C(Nc1ccc(Cl)cn1)P(=O)(O)O`, the IC50 (as a rule, the concentration that gives 50% inhibition) in assay [4] stood at 7 µM. Also, in assay [3], the inhibition entry is “inactive”. The Ki in assay [2] stood at 15.3 µM.

As to `O=c1ccc(-c2ccccc2)cn1O` [1-HYDROXY-5-PHENYLPYRIDIN-2(1H)-ONE], the Ki in assay [1] was 21.8 µM; in assay [2], 0.7 µM.

`O=P(O)(O)C(Nc1nccc2ccccc12)P(=O)(O)O` displayed a concentration for half-maximal inhibition (IC50) in assay [4] of 4 µM. In addition, the Ki in assay [2] amounted to 6.3 µM.

Take `O=P(O)(O)Cc1cc(-c2ccccc2)ccn1`: in assay [1], the Ki worked out at 6.9 µM. For the same compound, in assay [2], the Ki amounted to 1.1 µM and the pKi turned out to be 5.96.

In the case of `O=P(O)(O)Cc1cc(-c2ccc(F)cc2)ccn1`, the inhibition entry in assay [3] is “inactive”. In assay [2], the Ki was determined as 3.5 µM and the pKi came out at 5.46.

As for `O=C(O)c1ccc(-c2ccccc2)cn1`, the inhibition result (in the assay on Escherichia coli; in assay [3]) was “inactive” throughout. Also, the pKi in assay [2] was under 3.52.

As for `O=C(O)Cc1ccncc1`, the inhibition result (with Escherichia coli; in assay [3]) was “inactive” in each case. In addition, the pKi in assay [2] came out at 3.52.

As for `O=P(O)(O)Cc1ccc(Cl)c(Cl)c1`, the inhibition entry (in the assay with Escherichia coli; in assay [3]) was “inactive” each time. The pKi in assay [2] is 3.52.

In the case of `O=C(O)Cc1ccc(-c2ccccc2)cn1`, the inhibition result (with Escherichia coli; in assay [3]) was “inactive” in each case. Also, the pKi in assay [2] was under 3.52.

As for `O=P(O)(O)Cc1ccc(-c2ccc(Cl)cc2)cn1`, in assay [3], the inhibition result is “inactive”. In addition, in assay [2], the Ki stood at 1.6 µM and the pKi stood at 5.8.

Turning to `O=P(O)(O)Cc1ccc(-c2ccccc2)cn1`, the Ki in assay [1] was 3.2 µM. Besides, in assay [2], the Ki was found to be 0.42 µM and the pKi is 6.38.

With `O=P(O)(O)Cc1cnccn1`, the inhibition result in assay [3] was “inactive”. In assay [2], the inhibitory constant (Ki) was 11.2 µM and the pKi came to 4.95.

On to `O=P(O)(O)Cc1cccc(Br)n1`, for which the inhibition result in assay [3] was “inactive”. Also, in assay [2], the Ki came to 3.6 µM and the negative-log Ki (pKi) is recorded as 5.46.
